According to ChEMBL document CHEMBL1128217, “Synthesis, structure-affinity relationships, and biological activities of ligands binding to retinoic acid receptor subtypes” (J Med Chem, 1995):
pIC50, pKi: −log10 of the molar value.

Assays:
F9 [1] = assay: In vitro promotion of plasminogen activator secretion from F9 (murine teratocarcinoma) cells.; assay type: functional, cell-based; conditions: Mus musculus
Summary of the method: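 F9 murine teratocarcinoma cells grown in DMEM with 15% fetal bovine serum, exposed 3 days to a range of retinoid concentrations. Differentiation quantified by plasminogen activator secretion; AC50 (concentration giving half-maximal secretion) obtained by nonlinear regression.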

[2] = biological target: T1, Retinoic acid receptor beta (Homo sapiens, UniProt P10826); assay: Binding affinity to retinoic acid receptor beta using [3H]CD 367 as radioligand
T1 sequence (P10826 whole entry): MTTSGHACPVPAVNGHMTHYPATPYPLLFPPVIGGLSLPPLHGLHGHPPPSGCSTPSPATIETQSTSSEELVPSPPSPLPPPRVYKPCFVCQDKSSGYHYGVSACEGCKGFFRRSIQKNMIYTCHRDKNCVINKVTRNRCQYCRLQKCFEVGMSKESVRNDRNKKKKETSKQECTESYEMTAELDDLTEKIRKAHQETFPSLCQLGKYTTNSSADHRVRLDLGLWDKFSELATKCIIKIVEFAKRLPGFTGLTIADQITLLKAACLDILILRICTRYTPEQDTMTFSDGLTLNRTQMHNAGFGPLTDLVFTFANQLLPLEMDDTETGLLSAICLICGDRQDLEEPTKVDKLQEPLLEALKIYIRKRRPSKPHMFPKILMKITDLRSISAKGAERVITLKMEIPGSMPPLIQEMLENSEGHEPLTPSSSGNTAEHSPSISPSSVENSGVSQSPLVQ

[3] = biological target: T2, Retinoic acid receptor alpha (Homo sapiens, UniProt P10276); assay: Binding affinity to retinoic acid receptor alpha using [3H]CD 367 as radioligand
T2 sequence (P10276 whole entry): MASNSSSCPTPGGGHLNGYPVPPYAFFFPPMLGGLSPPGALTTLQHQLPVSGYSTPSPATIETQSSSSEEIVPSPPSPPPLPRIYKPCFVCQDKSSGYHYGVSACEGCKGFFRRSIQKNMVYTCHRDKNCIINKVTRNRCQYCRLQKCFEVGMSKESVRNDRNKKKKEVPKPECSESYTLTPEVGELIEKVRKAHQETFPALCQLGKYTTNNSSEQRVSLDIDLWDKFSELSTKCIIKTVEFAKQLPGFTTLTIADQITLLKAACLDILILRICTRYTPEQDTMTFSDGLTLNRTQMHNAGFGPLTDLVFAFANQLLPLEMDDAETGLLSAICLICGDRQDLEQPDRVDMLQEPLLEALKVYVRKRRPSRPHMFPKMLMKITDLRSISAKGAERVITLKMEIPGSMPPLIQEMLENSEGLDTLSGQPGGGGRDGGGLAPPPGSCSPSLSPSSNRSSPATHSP

[4] = biological target: T3, Retinoic acid receptor gamma (Homo sapiens, UniProt P13631); assay: Binding affinity to retinoic acid receptor (RAR) gamma using [3H]CD 367 as radioligand
T3 sequence (P13631 whole entry): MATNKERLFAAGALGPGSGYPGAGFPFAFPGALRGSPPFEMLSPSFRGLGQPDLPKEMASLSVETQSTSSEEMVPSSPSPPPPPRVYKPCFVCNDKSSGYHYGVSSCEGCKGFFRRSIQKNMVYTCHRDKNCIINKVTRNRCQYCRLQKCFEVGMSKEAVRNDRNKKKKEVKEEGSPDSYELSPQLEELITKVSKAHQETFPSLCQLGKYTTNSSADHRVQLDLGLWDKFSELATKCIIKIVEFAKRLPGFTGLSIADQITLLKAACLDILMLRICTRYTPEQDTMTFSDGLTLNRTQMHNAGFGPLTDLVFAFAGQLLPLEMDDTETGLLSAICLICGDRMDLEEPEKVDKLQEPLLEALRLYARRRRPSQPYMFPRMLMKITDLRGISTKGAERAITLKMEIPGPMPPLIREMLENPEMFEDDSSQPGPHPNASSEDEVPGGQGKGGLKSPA

F9 [5] = assay: Compound was evaluated for its inhibitory activity against F9 murine teratocarcinoma cell differentiation; NA=not active; assay type: functional, cell-based, Mus musculus
F9 [6] = assay: Compound was evaluated for its inhibitory activity against F9 murine teratocarcinoma cell differentiation;NA=not active; assay type: functional, cell-based, Mus musculus
F9 [7] = assay: Compound was evaluated for its inhibitory activity against F9 murine teratocarcinoma cell differentiation; assay type: functional, cell-based; conditions: Mus musculus

Structure (SMILES) | AC50 (F9 [1]) [nM] | pKi [2] | pKi [3] | pKi [4] | AC50 (F9 [5]) | AC50 (F9 [6]) | IC50 (F9 [6]) | pIC50 (F9 [7])
O=C(O)c1ccc2cc(-c3ccc(O)c(C45CC6CC(CC(C6)C4)C5)c3)ccc2c1 [O-DEMETHYLATED ADAPALENE] | 33 | 5.61 | 5.19 |  |  |  |  | 
O=C(O)c1ccc2cc(-c3ccc(CO)c(C45CC6CC(CC(C6)C4)C5)c3)ccc2c1 | 460 | 6.81 | < 5.00 | 6.41 |  |  |  | 
O=C(O)c1ccc2cc(-c3ccc(CC(O)CO)c(C45CC6CC(CC(C6)C4)C5)c3)ccc2c1 (centres undefined) | 100 | 6.80 | < 5.00 | 7.47 |  |  |  | 
O=C(O)c1ccc2cc(-c3ccc(C(O)CO)c(C45CC6CC(CC(C6)C4)C5)c3)ccc2c1 (centres undefined) | 73 | 6.54 | < 5.00 | 6.82 |  |  |  | 
O=C(O)c1ccc2cc(-c3ccc(CCCO)c(C45CC6CC(CC(C6)C4)C5)c3)ccc2c1 | 7.5 | 7.68 | 6.16 | 7.14 |  |  |  | 
COc1ccc(-c2ccc3cc(C(=O)O)ccc3c2)cc1C12CC3CC(CC(C3)C1)C2 | 37 | 7.47 | 5.96 |  |  |  |  | 
COc1ccc(/C(C)=C/c2ccc(C(=O)O)cc2)cc1C(C)(C)C | 30 | 7.92 | 6.89 | 7.89 |  |  |  | 
C/C(=C\c1ccc(C(=O)O)cc1)c1ccc(O)c(C2(C)CCCCC2)c1 | 300 | 7.05 | 5.98 | 7.57 |  |  |  | 
CCCCCCOc1ccc(-c2ccc3cc(C(=O)O)ccc3c2)cc1C12CC3CC(CC(C3)C1)C2 |  | < 5.00 | < 5.00 | < 5.00 | Not Active |  |  | 
COc1ccc(/C(C)=C/c2ccc(C(=O)O)cc2)cc1C12CC3CC(CC(C3)C1)C2 | 100 | 6.98 | 6.34 | 7.02 |  |  |  | 
CC1=C(/C=C/C(C)=C/C=C/C(C)=C/C(=O)O)C(C)(C)CCC1 [TRETINOIN] | 200 |  |  |  |  |  |  | 
CC(C)(C)c1cc(-c2ccc3cc(C(=O)O)ccc3c2)ccc1O |  | 5.45 | < 5.00 | 6.70 |  | Not Active | Not Active | 
COc1ccc(-c2ccc3cc(C(=O)O)ccc3c2)cc1C1(C)CCCCC1 | 150 | 7.59 | 5.95 | 6.80 |  |  |  | 
O=C(O)c1ccc2cc(-c3ccc(OCC(O)CO)c(C45CC6CC(CC(C6)C4)C5)c3)ccc2c1 (centres undefined) | 83 | 7.05 | 5.30 | 6.82 |  |  |  | 
COc1ccc(-c2ccc3cc(C(=O)O)ccc3c2)cc1C(C)(C)C | 200 | 7.44 | 5.19 | 6.37 |  |  |  | 
O=C(O)c1ccc2cc(-c3ccc(C(=O)O)c(C45CC6CC(CC(C6)C4)C5)c3)ccc2c1 | 2000 | < 5.00 | < 5.00 | < 5.00 |  |  |  | 
C/C(=C\c1ccc(C(=O)O)cc1)c1ccc2c(c1)C(C)(C)CCC2(C)C | 0.78 |  |  |  |  |  |  | 
CC1(C)CCOc2ccc(-c3ccc4cc(C(=O)O)ccc4c3)cc21 | 300 | 6.68 | 5.07 | 6.07 |  |  |  | 
CC1(C)CCC(C)(C)c2cc3cc(-c4ccc(C(=O)O)cc4)ccc3cc21 | 0.46 | 8.52 | 8.28 | 8.70 |  |  |  | 
COc1ccc(/C(C)=C/c2ccc(C(=O)O)cc2)cc1C1(C)CCCCC1 | 30 | 7.77 | 6.38 | 7.54 |  |  |  | 
C/C(=C\c1ccc(C(=O)O)cc1)c1ccc(O)c(C23CC4CC(CC(C4)C2)C3)c1 | 66 | 5.90 | 5.94 | 7.28 |  |  |  | 
CC1(c2cc(-c3ccc4cc(C(=O)O)ccc4c3)ccc2O)CCCCC1 | 175 | 6.18 | < 5.00 | 6.92 |  |  |  | 
O=C(O)c1ccc(/C=C/c2ccc(O)c(C34CC5CC(CC(C5)C3)C4)c2)cc1 | 1 | 7.15 | 6.21 | 7.70 |  |  |  | 
CC1(C)CCC(C)(C)c2cc(-c3ccc4cc(C(=O)O)ccc4c3)ccc21 | 15 | 7.89 | 6.24 | 7.40 |  |  |  | 
C/C(=C\c1ccc(C(=O)O)cc1)c1ccc(O)c(C(C)(C)C)c1 |  | 6.98 | 6.08 | 7.07 |  | Not Active |  | 6.15
